This is an account of results in article PMC5079036 (Journal of the American Heart Association: Cardiovascular …, 2016).

Each structure is given as a SMILES string.

One data set has as its system Male Sprague‐Dawley rats. The data set can be described thus: In vivo myocardial infarction rodent model. Set-up: species or system rat.
Data set [1] concerns primary neonatal cardiomyocytes (PNCMs). Kind of data set: Live cell imaging of mitochondrial membrane potential under normoxia. The class given is cell-based, rat. The method, boiled down:
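Neonatal rat cardiomyocytes (pups 1–3 days old) were plated on glass coverslips at 150 000 cells per dish. Cells were loaded with TMRE 150 nmol/L for 30 min at 37°C, then washed. Imaging was single-cell in a chamber at 37°C, 5% pco₂ and 21% po₂. Inhibitor (1 μmol/L) was added 10 min before the TRPV1 agonist (1 μmol/L). Images were taken every 5 min over 30 min and normalized to baseline (=1). n=3 biological replicates.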

Another data set has as its system humans. The note with it: TRPV1 antagonist; cited from earlier work.
In the next data set the test system is isolated rat hearts. The data set can be described thus: Isolated heart model of ischemia–reperfusion injury. The note with it: capsaicin 0.1 μmol/L, unpaced hearts, vs vehicle DMSO; n=4.

Consider `Oc1cc2c(cc1O)CN(C(=S)NCCc1ccc(Cl)cc1)CCC2` [CPZ, capsazepine], for which the “Effect on heart rate change afforded by capsaicin” value in the data set on Male Sprague‐Dawley rats (CPZ 3 mg/kg or CsA 2.5 mg/kg before capsaicin 0.3 mg/kg) is “reduced the change in heart rate”. Besides, the “Effect on capsaicin-induced change in mitochondrial membrane potential (TMRE)” value in data set [1] (CPZ 1 μmol/L or CsA 1 μmol/L 10 minutes prior to CAP 1 μmol/L, n=3) is listed as “blocked”.
Regarding `CC(=O)Nc1nc2c(Oc3cc(-c4ccc(C(F)(F)F)cc4)ncn3)cccc2s1` [AMG517], the “Body temperature effect in humans” value in the data set with humans is on record as “caused sudden hyperthermia in humans that persisted for days”.
In the case of `COc1cc(CNC(=O)CCCC/C=C/C(C)C)ccc1O` [CAP, capsaicin], the “Heart rate during first 15 minutes of infusion” value in the data set with isolated rat hearts is “increased heart rate during the first 15 minutes of infusion”. The “Change in heart rate after CAP administration” value in the data set on Male Sprague‐Dawley rats (CAP 0.1-3.0 mg/kg iv, n=6 per group) was “increased heart rate when given intravenously”. Besides, in the data set on Male Sprague‐Dawley rats (given 5 minutes before reperfusion (CAP 0.3, CsA 2.5, V1‐cal 1 mg/kg iv)), the “infarct size reduction compared with control” value worked out at 27%. Besides, in data set [1] (capsaicin 0.1–10 μmol/L, 30 min, normoxia, 3 biological replicates), the “Mitochondrial membrane potential (TMRE fluorescence)” value was “decreased mitochondrial membrane potential”.
